# Assay outcomes deposited in PubChem BioAssay by Broad Institute.
# The list is not random: actives were taken first. Their share in the collection is about 1.3%.
# XiGFP reactiv – reactivates the inactive X chromosome in mouse fibroblasts; XiGFP mouse fibroblasts, % GFP-positive cells imaging, 3 d; cells co-treated with 5-aza-dC sensitizer; scaled so ellipticine positive control = 100%; activation, % at 7.58 µM; 360,000 compounds, 0.055% hits; AID 743238;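 active means mean normalized replicate activation at least 10% and every replicate at or above 10%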;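 further: 0% = median of on-plate neutral control wells and 100% = ellipticine 6 µM median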
#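 Assay system – SV40-immortalized XiGFP fibroblast cells, line 68-5-11 · Buffer or medium – DMEM supplemented with 5-aza-dC as sensitizing agent · Dosing – one concentration, pinned · Benchmarks – positive control ellipticine, 6 µM final · Times – 3 days compound exposure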
# RAD54 inh – inhibitors of human RAD54 branch migration; Q92698; inhibition, % at 10.4 µM; 360,000 compounds, 0.14% hits; RAD54 Holliday junction branch migration, FAM/BHQ fluorescence; AID 602329;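 active means mean normalized replicate activity at least 40 and at least half of replicates scoring 40 or more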;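 further: 0% = median of neutral control wells and 100% = median of positive control wells; inhibitors cause a drop in the FAM fluorescence signal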
# MLL AF4-AF9 inh – inhibitors of human MLL-AF4/AF9 interaction | 350,000 compounds, 0.47% hits | AlphaScreen, biotin-AF4 peptide binding to FLAG-AF9 | AID 651704 | P42568 | inhibition, % at 10 µM;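 active means every replicate reaching a set inhibition limit, whatever the replicate mean, cut at about 25% in these data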;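 further: 0% = plate neutral control median and 100% = total signal loss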
# S100A4 MyoIIA – inhibitors of human S100A4 binding to myosin IIA peptide | S100A4/TAMRA-MyoIIA peptide fluorescence polarization | inhibition, % at 10.7 µM | 360,000 compounds, 0.14% hits;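 active means mean inhibition of at least 70% across replicates, with every replicate also reaching that level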
# Target sequence (P26447 whole entry, looked up): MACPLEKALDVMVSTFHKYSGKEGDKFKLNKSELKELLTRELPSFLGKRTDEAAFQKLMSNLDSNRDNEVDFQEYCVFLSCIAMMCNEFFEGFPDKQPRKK
#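 incubation = readout 5 min after mixing, signal stable up to 60 min | system = S100A4 monomer protein | buffer or medium = HEPES pH 7.2 with CaCl2, KCl, NaCl, DTT, Triton | benchmarks = neutral control DMSO, positive control TFP | also added = fluorescent myosin IIA peptide, 5 nM | compound dosing = one concentration per compound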
# RAD52 inh – blocks human RAD52 DNA annealing; P43351; recombinant RAD52 DNA annealing, FRET fluorescence; inhibition, % at 18.7 µM; 360,000 compounds, 0.46% hits;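 active means every replicate showing at least 50% inhibition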
# Casp6 inh – blocks human caspase-6 cleavage activity; P55212; purified caspase-6, Z-VEID-R110 cleavage fluorescence; inhibition, % at 12.5 µM; 350,000 compounds, 0.53% hits; AID 686996;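 active means mean inhibition across replicates at least about 35%, with every replicate also reaching that limit, limit read from the data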;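 further: 0% = median of neutral control wells and 100% = no fluorescence left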
# Target sequence (P55212 24-179 limits assumed): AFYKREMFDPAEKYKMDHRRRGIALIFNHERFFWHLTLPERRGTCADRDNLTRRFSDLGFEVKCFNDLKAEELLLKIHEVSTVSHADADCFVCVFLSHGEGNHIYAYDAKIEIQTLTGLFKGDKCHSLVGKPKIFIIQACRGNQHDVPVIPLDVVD
# Target sequence (P55212 194-293 limits assumed): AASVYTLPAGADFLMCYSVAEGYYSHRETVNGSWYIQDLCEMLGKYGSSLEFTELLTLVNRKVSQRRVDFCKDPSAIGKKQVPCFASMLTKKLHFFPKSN
# * marks the source's active call; other numbers are inactive results; i = inactive; . = no result shown; ! = not active in a repeat.
SMILES,XiGFP reactiv,RAD54 inh,MLL AF4-AF9 inh,S100A4 MyoIIA,RAD52 inh,Casp6 inh
C[C@H](CO)N1C[C@H](C)[C@H](CN(C)C(=O)Nc2cccc3ccccc23)OCCCC[C@H](C)Oc2ccc(NS(C)(=O)=O)cc2C1=O,0,4,-4,-14,7,0
O=C1NC2c3c(I)sc(I)c3C(=O)C2O1 (stereo not given),1,.,5,27,-75,34
Cc1ccc(S(=O)(=O)N(C)C[C@H]2OCCCC[C@H](C)Oc3ccc(NS(C)(=O)=O)cc3C(=O)N([C@@H](C)CO)C[C@@H]2C)cc1,0,1,-16,2,1,1
COc1ccc(N2CCN(C3CCCN(S(=O)(=O)c4ccc(C)cc4C)C3)CC2)cc1 (stereo not given),0,-16,32*,9,-15,.
C[C@@H]1CCCCO[C@@H](CN(C)C(=O)Nc2ccc(F)cc2)[C@H](C)CN([C@@H](C)CO)C(=O)c2cc(NC(=O)Nc3ccc(F)cc3)ccc2O1,0,-5,1,-3,-5,-3
Cc1ccc(S(=O)(=O)Nc2ccc3c(c2)C(=O)N([C@H](C)CO)C[C@@H](C)[C@@H](CN(C)S(=O)(=O)c2ccc(C)cc2)OCCCC[C@@H](C)O3)cc1,1,3,-1,103*,-18,-8
N/C(=N\c1nc(CSc2nc3ccccc3s2)cc(=O)[nH]1)Nc1ccc(F)cc1,35*,.,-29,2,-12,-1
Cc1ccc(/C=C2\C(=N)N3N=C(CC(=O)N4CCOCC4)SC3=NC2=O)o1,0,-1,-7,-8,-34,38*
COc1c(CC=C(C)C)cc(C2CC(=O)c3c(O)cc(O)cc3O2)cc1CC=C(C)C (stereo not given),.,-8,5,-3,-21,-1
CCC(=O)N1[C@@H](C#N)[C@H](c2ccccc2-c2ccccc2)[C@@H]1CO,0,.,-2,0,71*,-3
C[C@H]1CN([C@@H](C)CO)C(=O)c2cc(NC(=O)CCCCCC(=O)Nc3ccccc3N)ccc2O[C@H]1CN(C)S(=O)(=O)c1cccs1,1,.,-3,98*,-39,-1
Cc1[nH]c2ccccc2c1/C=N/Nc1ccccc1[N+](=O)[O-],0,.,50*,9,-1,11
Cc1noc(C)c1S(=O)(=O)Nc1ccc2c(c1)CC(=O)N([C@@H](C)CO)C[C@H](C)[C@@H](CN(C)C(=O)NC1CCCCC1)O2,0,-5,-2,2,-5,-1
C[C@H]1CN([C@@H](C)CO)C(=O)c2cc(NC(=O)CCN3CCOCC3)ccc2O[C@H]1CN(C)C,3,-6,-1,6,-2,-1
C[C@@H]1CN([C@H](C)CO)S(=O)(=O)c2ccc(C#Cc3ccc(F)cc3)cc2O[C@H]1CN(C)C(=O)CN(C)C,-1,14,19,2,61*,4
COCC(=O)N1C[C@H]2[C@@H](c3ccccc31)[C@H](CO)N2C(=O)C1CCCCC1,0,-8,.,.,.,.
CC(C)NC(=O)Nc1ccc2c(c1)C(=O)N(C)C[C@H](C)[C@@H](CN(C)C)O2,0,.,.,.,.,.
CCOC(=O)C1Nc2ccccc2C2C(O)C(O)CC12 (stereo not given),0,i,26*,3,-378,24
Fc1cccc(CN2[C@@H]3CNC[C@H]2C3c2ccc(-c3cccc(F)c3)cc2)c1 (stereo not given in full),0,.,2,-8,51*!,11
O=C(Nc1cc(Cl)cc(Cl)c1)c1coc(=O)c(Br)c1,0,-14,-2,-28,-117,70*
c1cncc(-c2ccc([C@@H]3[C@H]4CNC[C@@H]3N4CC3CCOCC3)cc2)c1,0,.,.,.,.,.
O=S(=O)(Nc1cc(Sc2ncn[nH]2)c(O)c2ccccc12)c1ccccc1,1,.,1,5,5,100*
O=C(CCN1CCCCC1)N[C@@H]1CC[C@@H](CCn2cc(-c3ccccc3)nn2)O[C@@H]1CO,0,6,1,9,4,-2
CC(=O)N1[C@@H]2c3cccc(=O)n3C[C@H]1[C@H](CO)[C@H]2C(=O)NCC1CCCCC1,0,14,0,25,63*,-2
